We go through 31 compounds from ChEMBL document CHEMBL4359879, “Synthesis and evaluation of 2-carboxy indole derivatives as potent and selective anti-leukemic agents” (Eur J Med Chem, 2019).

The source made the active and inactive calls. The rule behind the calls is not given here.

A word on the EC50: it is the concentration giving half of the maximal effect. Read a low EC50 as a more potent agent.

Assay type in all cases: functional, cell-based
In one experiment the test system is CCRF-CEM. The experiment can be described thus: Antiproliferative activity against human CEM cells incubated for 48 hrs by MTT assay. The method, boiled down: (§1)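 Cells grown in RPMI-1640 with 10% FBS, penicillin/streptomycin, 37 °C, 5% CO2. After 48 h of exposure to a dilution series, MTT was added (0.5 mg/ml final) for 4 h. Formazan was dissolved overnight in acidic SDS (10% SDS, 0.01 mol/L HCl) and absorbance read at 570 and 620 nm. Survival was expressed relative to controls, and EC50 was fitted from dose-response curves.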

A further experiment deals with RS4-11. Description: Antiproliferative activity against human RS4:11 cells incubated for 48 hrs by MTT assay. The conditions noted are these: RS4-11, 48 h. The method in brief:
as §1
For orientation: Tetrazolium dyes change colour on reduction, which living cells bring about.

In experiment [1] the test system is HL-60. Description: Induction of differentiation in human HL60 cells assessed as increase in CD14 positive cells at 100 nM incubated for 48 hrs by 7-AAD staining-based flow cytometric analysis. The method in brief:
(§2)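 Vitamin D3 at 100 nM and ATRA at 2 μM served as positive controls. Stained with APC anti-CD11b and PE anti-CD14 for 30 min at 4 °C, then 7-AAD.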
(Flow cytometry measures light scatter and fluorescence of single cells or particles in a stream.)

Experiment [2] deals with HL-60. Description: Induction of differentiation in human HL60 cells assessed as increase in CD11b positive cells at 2 uM incubated for 48 hrs by 7-AAD staining-based flow cytometric analysis. The method, boiled down:
as §2

Consider `COC(=O)c1c(-c2ccc(C(F)(F)F)cc2)c2ccc(OC)cc2n1Cc1ccccc1`, for which the EC50 in the experiment with CCRF-CEM and in the experiment on RS4-11 was above 100 µM in each case. Turning to `COC(=O)c1[nH]c2ccccc2c1-c1ccc(C(F)(F)F)cc1`, the 50% effective concentration (EC50) in the experiment with CCRF-CEM and with RS4-11 was above 100 µM throughout. In the case of `COC(=O)c1[nH]c2cc(OC)ccc2c1C(=O)OC`, the EC50 in the experiment on CCRF-CEM and in the experiment on RS4-11 was above 100 µM in each case. As for `COC(=O)c1[nH]c2cc(C(F)(F)F)ccc2c1-c1ccc(OC)cc1`, the concentration for a half-maximal effect (EC50) in the experiment with CCRF-CEM and with RS4-11 was above 100 µM in each case. Regarding `COC(=O)c1[nH]c2cc(OC)ccc2c1C1CCCCC1`, the half-maximal effective concentration (EC50) in the experiment with CCRF-CEM is 80.2 µM; in the experiment on RS4-11 it was above 100 µM. With `COC(=O)c1[nH]c2cc(C(F)(F)F)ccc2c1-c1ccccc1`, the EC50 in the experiment with CCRF-CEM and in the experiment on RS4-11 was above 100 µM each time. Consider `COC(=O)Cc1c(C(=O)OC)[nH]c2cc(OC)ccc12`, for which the EC50 with CCRF-CEM and with RS4-11 was above 100 µM each time. For `COC(=O)c1c(-c2ccc(C(F)(F)F)cc2)c2ccc(OC)cc2n1C`, the EC50 in the experiment on CCRF-CEM and in the experiment on RS4-11 was above 100 µM each time.

As to `COC(=O)c1[nH]c2ccccc2c1-c1ccccc1`, the EC50 with CCRF-CEM was 35.8 µM; with RS4-11, 95.2 µM. As to `COC(=O)c1[nH]c2cc(OC)ccc2c1-c1ccc(F)cc1`, the EC50 in the experiment with CCRF-CEM turned out to be 10 µM; in the experiment with RS4-11 it was 85.6 µM. The corresponding values for `COC(=O)c1[nH]c2cc(C(F)(F)F)ccc2c1-c1ccc(C(F)(F)F)cc1` are above 100 µM and above 100 µM. Take `COC(=O)c1[nH]c2cc(O)ccc2c1-c1ccc(C(F)(F)F)cc1`: the half-maximal effective concentration (EC50) in the experiment on CCRF-CEM was determined as 9.9 µM; in the experiment on RS4-11 it was 10.3 µM.

For `COc1ccc2c(-c3ccc(C(F)(F)F)cc3)c(C(=O)N[C@@H](Cc3ccccc3)C(=O)O)[nH]c2c1`, the concentration for a half-maximal effect (EC50) with CCRF-CEM worked out at 52 µM; in the experiment on RS4-11, 43.1 µM. As for `COc1ccc2c(-c3ccc(C(F)(F)F)cc3)c(C(=O)N3CCOCC3)[nH]c2c1`, the figures for the EC50 in the experiment with CCRF-CEM and in the experiment on RS4-11 were 29.7 µM and 47.6 µM, respectively. As for `COC(=O)c1[nH]c2cc(OC)ccc2c1-c1ccc(Br)cc1`, the EC50 was found to be 0.33 µM with CCRF-CEM and 0.2 µM in the experiment on RS4-11. As to `CCc1c(C(=O)OC)[nH]c2cc(OC)ccc12`, the EC50 in the experiment with CCRF-CEM and in the experiment with RS4-11 was above 100 µM throughout. With `COC(=O)c1[nH]c2cc(OC)ccc2c1CC(C)C`, the figures for the 50% effective concentration (EC50) in the experiment with CCRF-CEM and in the experiment on RS4-11 were 16.6 µM and 37.8 µM, respectively. With `COc1ccc2c(-c3ccc(C(F)(F)F)cc3)c(C(=O)O)[nH]c2c1`, the half-maximal effective concentration (EC50) was found to be 19.8 µM in the experiment with CCRF-CEM and 24.4 µM in the experiment with RS4-11. Consider `C=C1/C(=C\C=C2/CCC[C@]3(C)[C@@H]([C@H](C)CCCC(C)(C)O)CC[C@@H]23)C[C@@H](O)C[C@@H]1O`, for which, in the experiment on HL-60 [1], the result was Active.

As to `COC(=O)c1[nH]c2cc(OC)ccc2c1C(C)C`, the results for the EC50 in the experiment on CCRF-CEM and in the experiment on RS4-11 were above 100 µM and 81.5 µM, respectively. Take `COC(=O)c1[nH]c2ccccc2c1-c1ccc(F)cc1`: the 50% effective concentration (EC50) in the experiment with CCRF-CEM and with RS4-11 was above 100 µM in each case. For the compound `COC(=O)c1[nH]c2ccccc2c1-c1ccc(OC)cc1`, the half-maximal effective concentration (EC50) with CCRF-CEM and in the experiment on RS4-11 was above 100 µM each time. `CCOC(=O)c1[nH]c2cc(OC)ccc2c1-c1ccc(C(F)(F)F)cc1`: the EC50 in the experiment on CCRF-CEM and in the experiment with RS4-11 was above 100 µM throughout.

Turning to `CC1=C(/C=C/C(C)=C/C=C/C(C)=C/C(=O)O)C(C)(C)CCC1`, the outcome with HL-60 [2] was Active. On to `COC(=O)c1[nH]c2cc(OC)ccc2c1-c1ccc(Cl)c(Cl)c1`, for which the figures for the EC50 with CCRF-CEM and with RS4-11 were 0.58 µM and 3.8 µM, respectively. Take `COC(=O)c1[nH]c2cc(OC)ccc2c1-c1ccccc1OC`: the EC50 with CCRF-CEM came to 1.9 µM; in the experiment on RS4-11, 10.5 µM. On the same counts, the results for `COC(=O)c1c(-c2ccc(C(F)(F)F)cc2)c2ccc(OC)cc2n1O` are 0.39 µM and 0.3 µM. `COC(=O)c1[nH]c2cc(OC)ccc2c1C`: the EC50 in the experiment with CCRF-CEM and in the experiment on RS4-11 was above 100 µM each time.

`COC(=O)c1[nH]c2cc(OC)ccc2c1Cc1ccccc1`: the concentration giving a half-maximal response (EC50) came out at 8.7 µM in the experiment on CCRF-CEM and 61.6 µM in the experiment on RS4-11. In the case of `COC(=O)c1[nH]c2ccc(OC)cc2c1-c1ccc(C(F)(F)F)cc1`, the EC50 in the experiment on CCRF-CEM and in the experiment with RS4-11 was above 100 µM each time. On to `COc1ccc2c(-c3ccc(C(F)(F)F)cc3)c(C(=O)OC(C)(C)C)[nH]c2c1`, for which the EC50 in the experiment on CCRF-CEM and with RS4-11 was above 100 µM throughout.
